Results published in PMC7729281 (Biochemistry, 2020).
“And” between values parts separate entries of the source, which are not always exact repeats. Equal values may be shown once.

Columns and labels:
h12-LOX [1] = molecular target: T1, h12-LOX (Homo sapiens, UniProt P18054); assay: Product analysis of h12-LOX reactions; format: biochemical; conditions: h12-LOX + 1 μM 14S-HpDHA, 60 min, pH 8.0, ambient O2
T1 sequence (P18054 1-663): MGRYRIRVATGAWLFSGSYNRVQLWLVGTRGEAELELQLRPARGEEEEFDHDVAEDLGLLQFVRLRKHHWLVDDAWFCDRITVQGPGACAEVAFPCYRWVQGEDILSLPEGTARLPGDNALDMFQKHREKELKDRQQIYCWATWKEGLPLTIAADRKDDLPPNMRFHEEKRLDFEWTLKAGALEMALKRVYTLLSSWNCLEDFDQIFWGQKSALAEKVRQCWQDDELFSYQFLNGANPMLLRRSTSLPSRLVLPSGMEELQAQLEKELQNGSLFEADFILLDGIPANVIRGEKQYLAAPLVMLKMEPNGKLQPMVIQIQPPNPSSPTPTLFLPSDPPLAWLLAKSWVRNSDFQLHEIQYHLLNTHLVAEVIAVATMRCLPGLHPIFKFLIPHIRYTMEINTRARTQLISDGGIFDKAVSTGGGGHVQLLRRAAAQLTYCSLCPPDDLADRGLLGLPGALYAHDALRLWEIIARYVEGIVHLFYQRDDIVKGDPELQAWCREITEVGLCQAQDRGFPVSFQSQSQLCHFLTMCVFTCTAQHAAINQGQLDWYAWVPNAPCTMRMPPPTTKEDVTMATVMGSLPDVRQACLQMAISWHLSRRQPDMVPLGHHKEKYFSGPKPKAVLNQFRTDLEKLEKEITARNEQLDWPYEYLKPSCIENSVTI
Outline: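 h15-LOX-1 (0.125 μM, pH 7.5) or h12-LOX (0.300 μM, pH 8.0) was reacted in 25 mM HEPES at room temperature under ambient O2. Substrates were 10 μM DHA for 1 min (monitored at 234 nm) or 1 μM 14S-HpDHA for 20 min (h15-LOX-1) or 1 h (h12-LOX) (monitored at 270 nm). Reactions were quenched with acetic acid, spiked with d5-maresin-1, extracted into DCM and background-subtracted against a no-enzyme control. Split samples were run with or without trimethyl phosphite reduction. Products were identified by C18 LC-MS/MS (qTOF), N = 3.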

h15-LOX-1 = molecular target: T2, h15-LOX-1 (Homo sapiens, UniProt P16050); assay: Allosteric modulation of 14S-HpDHA epoxidation by h15-LOX-1; format: biochemical
T2 sequence (P16050 1-662): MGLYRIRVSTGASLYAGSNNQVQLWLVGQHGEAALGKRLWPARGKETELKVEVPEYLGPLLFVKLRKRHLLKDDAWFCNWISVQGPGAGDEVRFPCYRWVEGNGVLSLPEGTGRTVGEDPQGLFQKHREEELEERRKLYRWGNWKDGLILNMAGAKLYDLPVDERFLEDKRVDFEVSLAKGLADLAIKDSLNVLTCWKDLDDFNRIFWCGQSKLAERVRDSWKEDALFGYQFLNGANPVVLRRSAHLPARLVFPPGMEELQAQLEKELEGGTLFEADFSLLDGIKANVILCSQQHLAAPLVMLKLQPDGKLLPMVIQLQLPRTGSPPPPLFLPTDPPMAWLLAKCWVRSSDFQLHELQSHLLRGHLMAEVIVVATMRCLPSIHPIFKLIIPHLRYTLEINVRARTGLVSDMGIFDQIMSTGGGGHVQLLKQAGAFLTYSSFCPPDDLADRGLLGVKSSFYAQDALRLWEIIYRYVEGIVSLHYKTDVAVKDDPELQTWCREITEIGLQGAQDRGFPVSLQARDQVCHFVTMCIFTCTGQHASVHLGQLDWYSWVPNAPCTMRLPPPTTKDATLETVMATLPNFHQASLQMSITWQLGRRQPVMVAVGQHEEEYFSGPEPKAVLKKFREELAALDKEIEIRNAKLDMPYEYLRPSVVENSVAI
Outline: (§1)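 Recombinant human h15-LOX-1 (0.125 μM, 25 mM HEPES pH 7.5, 20 min) or h12-LOX (0.3 μM, pH 8.0, 1 h) reacted at room temperature with 1 μM 14S-HpDHA while oxylipin modulator was titrated (1–100 μM), or with 14S-HpDHA varied alone (1–50 μM). Products were reduced and analysed by LC-MS. Dehydration (epoxide) versus oxygenation product percentages were calculated, N = 3.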

h12-LOX [2] = molecular target: T1, h12-LOX; assay: Allosteric modulation of 14S-HpDHA epoxidation by h12-LOX; format: biochemical; conditions: 14S-HpDHA titrated 1 to 50 μM, 76% at start
Outline: as §1

h15-LOX-2 = molecular target: T3, h15-LOX-2 (Homo sapiens, UniProt O15296); assay: Steady-state kinetics of h15-LOX-2 with 14S-HpDHA; format: biochemical; conditions: various 14S-HpDHA concentrations
T3 sequence (O15296 1-676): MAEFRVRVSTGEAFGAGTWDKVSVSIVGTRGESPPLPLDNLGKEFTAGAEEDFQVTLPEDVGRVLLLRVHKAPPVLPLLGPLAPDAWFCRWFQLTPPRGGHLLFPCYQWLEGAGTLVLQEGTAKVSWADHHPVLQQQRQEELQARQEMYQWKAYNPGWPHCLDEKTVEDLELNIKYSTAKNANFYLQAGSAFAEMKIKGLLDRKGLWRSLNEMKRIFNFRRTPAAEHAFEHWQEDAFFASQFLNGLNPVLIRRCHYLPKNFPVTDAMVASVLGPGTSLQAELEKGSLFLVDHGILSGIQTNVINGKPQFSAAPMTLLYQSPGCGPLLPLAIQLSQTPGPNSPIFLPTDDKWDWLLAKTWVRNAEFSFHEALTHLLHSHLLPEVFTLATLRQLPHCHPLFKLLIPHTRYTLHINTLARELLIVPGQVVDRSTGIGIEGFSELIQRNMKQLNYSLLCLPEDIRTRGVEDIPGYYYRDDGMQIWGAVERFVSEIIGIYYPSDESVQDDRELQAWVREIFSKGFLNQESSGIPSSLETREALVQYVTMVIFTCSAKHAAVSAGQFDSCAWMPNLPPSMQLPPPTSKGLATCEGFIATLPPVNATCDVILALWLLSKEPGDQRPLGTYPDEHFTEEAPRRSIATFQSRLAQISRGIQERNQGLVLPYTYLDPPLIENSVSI
Outline: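 Reactions were run in a quartz cuvette containing 2 mL of 25 mM HEPES, pH 7.5, at room temperature, with 14S-HpDHA at various concentrations. The 14S-HpDHA stock was quantified at 234 nm in methanol (ε 27 000 M−1 cm−1). Product formation was followed by absorbance at 270 nm (ε 37 000 M−1 cm−1), with triplicate reactions.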

h12-LOX [3] = molecular target: T1, h12-LOX; assay: Steady-state kinetics of h12-LOX
[4] = h12-LOX + substrate, 25 mM HEPES pH 8.0, RT

CC/C=C\C/C=C\C[C@@H](/C=C/C=C\C/C=C\C/C=C\CCC(=O)O)OO [14S-HpDHA, 14S-hydroperoxy-4Z,7Z,10Z,12E,16Z,19Z-docosahexaenoic acid]
product profile: 7S,14S-EZE-diHpDHA (h12-LOX [1]): 12% and 12 ± 2% | product profile: 13S,14S-epoxy-DHA (detected as 7S/R,14S-EEE-diHDHA) (h12-LOX [1]): 76% and 76 ± 11% | product profile: 14S,20-diHpDHA (h12-LOX [1]): 13% and 13 ± 9% | 7S,14S-EZE-diHDHA (oxygenation product) (h15-LOX-1; h15-LOX-1, 14S-HpDHA at high concentration (50 μM)): 76 ± 0.5% | 7R/S,14S-EEE-diHDHA (epoxide degradation product) (h15-LOX-1; h15-LOX-1, 14S-HpDHA at low concentration (1 μM)): 71 ± 11% | epoxidation product at end of titration (h12-LOX [2]): 19% | reaction with h15-LOX-2 (h15-LOX-2): not to react | fold difference of 13S,14S-epoxy-DHA biosynthetic flux (h12-LOX [3]; h12-LOX + 14S-HpDHA): 1.0 | 13S,14S-epoxy-DHA biosynthetic flux (h12-LOX [3]; h12-LOX + 14S-HpDHA, B.F. = kcat/KM * % product): 0.0018 | Km (h12-LOX [3]; [4]): 88 ± 16 µM | kcat (h12-LOX [3]; [4]): 0.22 ± 0.02 s⁻¹ | reduction of kcat (h12-LOX [3]; h12-LOX, 14S-HpDHA relative to DHA): 60 fold | fold difference of kcat/KM (h12-LOX [3]; h12-LOX, kcat/KM of enzyme with DHA set to 1 (Table 5)): −5880
